≈ marks a conversion by molar mass, not a printed value.
Experiments:
[1] = Stability of compound at pH 1 assessed as prodrug remaining level at 125 ug/ml incubated for 24 hrs by HPLC analysis; format: physicochemical; conditions: buffer, pH 1, 24 h, at 125 µg/mL
In short: (§1)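 A DMSO stock of about 1.25 mg/mL was diluted into 0.1 N HCl (pH 1) or 50 mM phosphate buffer (pH 7.4), giving final concentrations of ~125 µg/mL prodrug and 10% DMSO. The solution was filtered and held at 37 °C in the HPLC autosampler, with injections at several times over 24 h. Percent remaining was calculated from prodrug peak area relative to t0.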

[2] = Cmax in CD1 mouse assessed as pibrentasvir1 level at 6 mg/kg, po measured up to 24 hrs; format: ADME, organism-based; parameters: route oral, dose 6 mg/kg, time <=24; conditions: in vivo
In short: (§2)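 CD-1 mice with free access to food and water received an oral gavage of prodrug or PIB at 10 mL/kg in 0.2% HPMC. The dose was adjusted for prodrug MW to equal 6 mg/kg PIB. K2EDTA blood was drawn at 0.25, 0.5, 1, 3, 6, 9, 12 and 24 h. Plasma was spun at 3200 x g for 5 min at ~4°C and stored below -15°C. PIB and prodrug were measured; AUC in ng·h/mL, Cmax in ng/mL.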

[3] = Solubility in FeSSIF at pH 5; format: physicochemical
In short: (§3)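 For equilibrium solubility, excess solid was added to 3–4 mL of medium, in triplicate. Suspension pH was read after equilibration. Solids were removed by centrifugation at 4000 rpm at 25 °C, and the supernatant was passed through a 0.45 µm filter, discarding the first 2 mL. The filtrate was quantified by HPLC against standard curves.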

[4] = AUC in CD1 mouse assessed as pibrentasvir1 level at 6 mg/kg, po measured up to 24 hrs; format: ADME, organism-based; parameters: route oral, dose 6 mg/kg, time <=24; conditions: in vivo; in short: as §2
[5] = Equilibrium solubility of compound at pH 7.4 incubated for 24 to 48 hrs by HPLC analysis; format: physicochemical; conditions: buffer, time 24-48 hrs; in short: as §3
[6] = Stability of compound at pH 7.4 assessed as prodrug remaining level at 125 ug/ml incubated for 24 hrs by HPLC analysis; format: physicochemical; conditions: buffer, pH 7.4, 24 h, at 125 µg/mL; in short: as §1
[7] = Equilibrium solubility of compound at pH 1 incubated for 24 to 48 hrs by HPLC analysis; format: physicochemical; conditions: buffer, time 24-48 hrs; in short: as §3
[8] = AUC in CD1 mouse assessed as pibrentasvir1 level at 3 mg/kg, po measured up to 24 hrs; format: ADME, organism-based; parameters: route oral, dose 3 mg/kg, time <=24; conditions: in vivo
In short: (§4)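 CD-1 mice, fed ad libitum, were dosed orally at a prodrug-MW-adjusted dose equal to 3 mg/kg PIB, as a solution or suspension. Serial K2EDTA blood samples were taken from 0.25 to 24 h. Plasma was separated by centrifugation and kept frozen. PIB and prodrug levels were reported as Cmax (ng/mL) and AUC (ng·h/mL).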

[9] = AUC in beagle dog assessed as pibrentasvir1 level at 40 mg, po measured up to 24 hrs; format: ADME, organism-based, Canis lupus familiaris; parameters: route oral, dose 40 mg, time <=24; conditions: in vivo
In short: (§5)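 The dose equalled 40 mg PIB after adjustment for prodrug MW. Food was returned at 12 h. K2EDTA plasma was sampled at 0.25–24 h. Cmax is in ng/mL and AUC in ng·h/mL.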

[10] = Cmax in CD1 mouse assessed as pibrentasvir1 level at 3 mg/kg, po measured up to 24 hrs; format: ADME, organism-based; parameters: route oral, dose 3 mg/kg, time <=24; conditions: in vivo; in short: as §4
[11] = Cmax in beagle dog assessed as pibrentasvir1 level at 40 mg, po measured up to 24 hrs; format: ADME, organism-based, Canis lupus familiaris; parameters: route oral, dose 40 mg, time <=24; conditions: in vivo; in short: as §5

Structure (SMILES) | Stabilty [1] [%] | Cmax [2] [ng/mL] | solubility [3] [µg/mL] | AUC [4] [ng·h/mL] | solubility thermodynamic [5] [µg/mL] | Stabilty [6] [%] | solubility thermodynamic [7] [µg/mL] | AUC [8] [ng·h/mL] | AUC [9] [ng·h/mL] | Cmax [10] [ng/mL] | Cmax [11] [ng/mL]
COC(=O)N[C@H](C(=O)N1CCC[C@H]1c1nc2cc(F)c([C@H]3CC[C@H](c4cc5c(cc4F)nc([C@@H]4CCCN4C(=O)[C@@H](NC(=O)OC)[C@@H](C)OC)n5COC(=O)CCCOP(=O)(O)O)N3c3cc(F)c(N4CCC(c5ccc(F)cc5)CC4)c(F)c3)cc2[nH]1)[C@@H](C)OC | 76 | 784 | > 1000 | 12600 | 874 (≈ 668 µM) | 80 | 609 (≈ 465 µM) |  |  |  | 
COC(=O)N[C@H](C(=O)N1CCC[C@H]1c1nc2cc([C@H]3CC[C@H](c4cc5c(cc4F)nc([C@@H]4CCCN4C(=O)[C@@H](NC(=O)OC)[C@@H](C)OC)n5COP(=O)(O)O)N3c3cc(F)c(N4CCC(c5ccc(F)cc5)CC4)c(F)c3)c(F)cc2n1COP(=O)(O)O)[C@@H](C)OC |  |  |  |  | > 1000 |  | > 1000 | 477 | 2580 | 28 | 275
COC(=O)N[C@H](C(=O)N1CCC[C@H]1c1nc2cc(F)c([C@H]3CC[C@H](c4cc5c(cc4F)nc([C@@H]4CCCN4C(=O)[C@@H](NC(=O)OC)[C@@H](C)OC)n5COP(=O)(O)O)N3c3cc(F)c(N4CCC(c5ccc(F)cc5)CC4)c(F)c3)cc2n1COP(=O)(O)O)[C@@H](C)OC |  |  |  |  | > 1000 |  | 567 (≈ 425 µM) | 353 | 611 | 20 | 66
COC(=O)N[C@H](C(=O)N1CCC[C@H]1c1nc2cc(F)c([C@H]3CC[C@H](c4cc5nc([C@@H]6CCCN6C(=O)[C@@H](NC(=O)OC)[C@@H](C)OC)n(COC(=O)Cc6ccccc6OP(=O)(O)O)c5cc4F)N3c3cc(F)c(N4CCC(c5ccc(F)cc5)CC4)c(F)c3)cc2[nH]1)[C@@H](C)OC | 15 | 584 | > 1000 | 9560 | < 0.2 | 28 | 2 (≈ 1.47 µM) |  | 2940 |  | 288
COC(=O)N[C@H](C(=O)N1CCC[C@H]1c1nc2cc(F)c([C@H]3CC[C@H](c4cc5c(cc4F)nc([C@@H]4CCCN4C(=O)[C@@H](NC(=O)OC)[C@@H](C)OC)n5COC(=O)c4cccc(OP(=O)(O)O)c4)N3c3cc(F)c(N4CCC(c5ccc(F)cc5)CC4)c(F)c3)cc2[nH]1)[C@@H](C)OC | 91 | 46 |  | 819 | > 1000 | 100 | > 1000 |  |  |  | 
COC(=O)N[C@H](C(=O)N1CCC[C@H]1c1nc2cc(F)c([C@H]3CC[C@H](c4cc5nc([C@@H]6CCCN6C(=O)[C@@H](NC(=O)OC)[C@@H](C)OC)n(COC(=O)N(C)c6ncccc6COP(=O)(O)O)c5cc4F)N3c3cc(F)c(N4CCC(c5ccc(F)cc5)CC4)c(F)c3)cc2[nH]1)[C@@H](C)OC | 92 | 380 | > 1000 | 6490 | > 1000 | 92 | > 1000 |  | 3020 |  | 297
COC(=O)N[C@H](C(=O)N1CCC[C@H]1c1nc2cc(F)c([C@H]3CC[C@H](c4cc5nc([C@@H]6CCCN6C(=O)[C@@H](NC(=O)OC)[C@@H](C)OC)n(COC(=O)CCCOP(=O)(O)O)c5cc4F)N3c3cc(F)c(N4CCC(c5ccc(F)cc5)CC4)c(F)c3)cc2[nH]1)[C@@H](C)OC | 82 | 336 | > 1000 | 5570 | 49 (≈ 37.4 µM) | 76 | 146 (≈ 112 µM) |  | 4510 |  | 462
COC(=O)N[C@H](C(=O)N1CCC[C@H]1c1nc2cc(F)c([C@H]3CC[C@H](c4cc5nc([C@@H]6CCCN6C(=O)[C@@H](NC(=O)OC)[C@@H](C)OC)n(COC(=O)c6cccc(OP(=O)(O)O)c6)c5cc4F)N3c3cc(F)c(N4CCC(c5ccc(F)cc5)CC4)c(F)c3)cc2[nH]1)[C@@H](C)OC | 96 | 96 | > 1000 | 1510 | 827 (≈ 616 µM) | 100 | 397 (≈ 296 µM) |  |  |  | 
COC(=O)N[C@H](C(=O)N1CCC[C@H]1c1nc2cc(F)c([C@H]3CC[C@H](c4cc5nc([C@@H]6CCCN6C(=O)[C@@H](NC(=O)OC)[C@@H](C)OC)n(COC(=O)c6ccccc6COP(=O)(O)O)c5cc4F)N3c3cc(F)c(N4CCC(c5ccc(F)cc5)CC4)c(F)c3)cc2[nH]1)[C@@H](C)OC | 99 | 622 | > 1000 | 10700 | < 0.2 | 89 | 99 (≈ 72.9 µM) |  | 1150 |  | 115
COC(=O)N[C@H](C(=O)N1CCC[C@H]1c1nc2cc(F)c([C@H]3CC[C@H](c4cc5c(cc4F)nc([C@@H]4CCCN4C(=O)[C@@H](NC(=O)OC)[C@@H](C)OC)n5COC(=O)c4ccccc4COP(=O)(O)O)N3c3cc(F)c(N4CCC(c5ccc(F)cc5)CC4)c(F)c3)cc2[nH]1)[C@@H](C)OC | 98 | 132 | > 1000 | 2420 | 92 (≈ 67.8 µM) | 84 | 543 (≈ 400 µM) |  |  |  | 
COC(=O)N[C@H](C(=O)N1CCC[C@H]1c1nc2cc(F)c([C@H]3CC[C@H](c4cc5c(cc4F)nc([C@@H]4CCCN4C(=O)[C@@H](NC(=O)OC)[C@@H](C)OC)n5COC(=O)[C@@H](N)C(C)C)N3c3cc(F)c(N4CCC(c5ccc(F)cc5)CC4)c(F)c3)cc2[nH]1)[C@@H](C)OC |  |  |  |  | < 0.2 |  | > 1000 |  |  |  | 
COC(=O)N[C@H](C(=O)N1CCC[C@H]1c1nc2cc(F)c([C@H]3CC[C@H](c4cc5c(cc4F)nc([C@@H]4CCCN4C(=O)[C@@H](NC(=O)OC)[C@@H](C)OC)n5COC(=O)N(C)c4ncccc4COP(=O)(O)O)N3c3cc(F)c(N4CCC(c5ccc(F)cc5)CC4)c(F)c3)cc2[nH]1)[C@@H](C)OC | 92 | 567 | > 1000 | 9750 | > 1000 | 90 | > 1000 |  |  |  | 
COC(=O)N[C@H](C(=O)N1CCC[C@H]1c1nc2cc(F)c([C@H]3CC[C@H](c4cc5nc([C@@H]6CCCN6C(=O)[C@@H](NC(=O)OC)[C@@H](C)OC)n(COC(=O)[C@@H](NC(=O)OCOP(=O)(O)O)C(C)C)c5cc4F)N3c3cc(F)c(N4CCC(c5ccc(F)cc5)CC4)c(F)c3)cc2[nH]1)[C@@H](C)OC | 95 | 498 | > 1000 | 8840 | < 0.1 | 38 | 114 (≈ 81.6 µM) |  | 122 |  | 16

Reference: ChEMBL document CHEMBL4725393, “Prodrug Strategies to Improve the Solubility of the HCV NS5A Inhibitor Pibrentasvir (ABT-530)” (J Med Chem, 2020)
